Values joined by “and” are separate entries in the source; they are usually repeats but may differ in a detail not shown here. Equal entries are not always repeated.
Tested on: Fibroblast
Assay: Multiplex assay against human fibroblast
Type: toxicity, cell-based
Procedure, shortened: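 Cells stained live at seeding with Hoechst33342, BioTracker Green Microtubule Cytoskeleton Dye, MitoTracker Red and Annexin V Alexa Fluor 680 were imaged on a CQ1 microscope at 37°C and 5% CO2 after compound addition. Their classification by CellPathfinder machine-learning gating ran from Hoechst high-intensity objects versus normal cells, to healthy, pyknosed or fragmented nuclei among normal cells, to mitotic or apoptotic among pyknosed cells. Tubulin, mitochondrial-mass and membrane-permeability phenotypes are per cents of healthy-nucleus cells.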

[1] = 12 h, 1 µM, compound concentration 1 uM
[2] = 12 h, 10 µM, compound concentration 10 uM
[3] = 24 h, 1 µM, compound concentration 1 uM
[4] = 24 h, 10 µM, compound concentration 10 uM
[5] = 48 h, 1 µM, compound concentration 1 uM
[6] = 48 h, 10 µM, compound concentration 10 uM

## CC(C)(C)c1cc(NC(=O)Nc2ccc(-c3cn4c(n3)sc3cc(OCCN5CCOCC5)ccc34)cc2)no1 [QUIZARTINIB]
[1]
  Population Apoptotic (%): 42% and 41%
  Population Fragmented Nuclei (%): 16% and 24%
  Population Healthy Nuclei (%): 65% and 52%
  Population Hoechst High Intensity Objects (%): 2%
  Population Membrane Permeable-Phenotype (%): 0% and 1%
  Population Mitochondria Different-Phenotype (%): 7% and 5%
  Population Mitotic Cells (%): 57% and 58%
  Population Normal (%): 97%
  Population Pyknosed Nuclei (%): 17% and 23%
  Population Tubulin-Different-Phenotype (%): 31% and 41%
  Total Cell Count: 150 and 137
[2]
  Population Apoptotic (%): 43% and 48%
  Population Fragmented Nuclei (%): 34% and 35%
  Population Healthy Nuclei (%): 56% and 45%
  Population Hoechst High Intensity Objects (%): 3% and 5%
  Population Membrane Permeable-Phenotype (%): 0% and 5%
  Population Mitochondria Different-Phenotype (%): 10% and 5%
  Population Mitotic Cells (%): 56% and 51%
  Population Normal (%): 96% and 94%
  Population Pyknosed Nuclei (%): 8% and 18%
  Population Tubulin-Different-Phenotype (%): 75% and 70%
  Total Cell Count: 190 and 162
[3]
  Population Apoptotic (%): 58% and 42%
  Population Fragmented Nuclei (%): 14% and 25%
  Population Healthy Nuclei (%): 72% and 61%
  Population Hoechst High Intensity Objects (%): 1% and 3%
  Population Membrane Permeable-Phenotype (%): 0% and 2%
  Population Mitochondria Different-Phenotype (%): 6%
  Population Mitotic Cells (%): 41% and 57%
  Population Normal (%): 98% and 96%
  Population Pyknosed Nuclei (%): 12% and 13%
  Population Tubulin-Different-Phenotype (%): 32% and 44%
  Total Cell Count: 137 and 152
[4]
  Population Apoptotic (%): 75% and 39%
  Population Fragmented Nuclei (%): 33% and 40%
  Population Healthy Nuclei (%): 57% and 46%
  Population Hoechst High Intensity Objects (%): 1% and 4%
  Population Membrane Permeable-Phenotype (%): 0% and 1%
  Population Mitochondria Different-Phenotype (%): 21% and 10%
  Population Mitotic Cells (%): 25% and 60%
  Population Normal (%): 98% and 95%
  Population Pyknosed Nuclei (%): 8% and 13%
  Population Tubulin-Different-Phenotype (%): 71% and 70%
  Total Cell Count: 190 and 179
[5]
  Population Apoptotic (%): 75% and 42%
  Population Fragmented Nuclei (%): 19% and 30%
  Population Healthy Nuclei (%): 71% and 60%
  Population Hoechst High Intensity Objects (%): 8% and 3%
  Population Membrane Permeable-Phenotype (%): 0% and 1%
  Population Mitochondria Different-Phenotype (%): 5% and 8%
  Population Mitotic Cells (%): 25% and 57%
  Population Normal (%): 91% and 96%
  Population Pyknosed Nuclei (%): 9%
  Population Tubulin-Different-Phenotype (%): 38% and 34%
  Total Cell Count: 145 and 158
[6]
  Population Apoptotic (%): 79% and 60%
  Population Fragmented Nuclei (%): 30% and 44%
  Population Healthy Nuclei (%): 56% and 50%
  Population Hoechst High Intensity Objects (%): 7% and 3%
  Population Membrane Permeable-Phenotype (%): 0% and 2%
  Population Mitotic Cells (%): 20% and 40%
  Population Normal (%): 92% and 96%
  Population Pyknosed Nuclei (%): 13% and 5%
  Population Tubulin-Different-Phenotype (%): 74% and 59%
  Total Cell Count: 195

## N#Cc1c(Oc2cccc(OS(=O)(=O)CCCC(F)(F)F)c2)cccc1C(F)(F)F
[1]
  Population Apoptotic (%): 51% and 38%
  Population Fragmented Nuclei (%): 13% and 27%
  Population Healthy Nuclei (%): 63% and 48%
  Population Hoechst High Intensity Objects (%): 2% and 7%
  Population Membrane Permeable-Phenotype (%): 1% and 9%
  Population Mitochondria Different-Phenotype (%): 7%
  Population Mitotic Cells (%): 48% and 61%
  Population Normal (%): 97% and 92%
  Population Pyknosed Nuclei (%): 23% and 24%
  Population Tubulin-Different-Phenotype (%): 38% and 59%
  Total Cell Count: 146 and 148
[2]
  Population Apoptotic (%): 31% and 66%
  Population Fragmented Nuclei (%): 14% and 42%
  Population Healthy Nuclei (%): 59% and 22%
  Population Hoechst High Intensity Objects (%): 6% and 7%
  Population Mitochondria Different-Phenotype (%): 7% and 3%
  Population Mitotic Cells (%): 68% and 33%
  Population Normal (%): 93% and 92%
  Population Pyknosed Nuclei (%): 26% and 35%
  Population Tubulin-Different-Phenotype (%): 36% and 75%
  Total Cell Count: 180 and 138
[3]
  Population Apoptotic (%): 50% and 54%
  Population Fragmented Nuclei (%): 20% and 33%
  Population Healthy Nuclei (%): 62% and 50%
  Population Hoechst High Intensity Objects (%): 6% and 3%
  Population Membrane Permeable-Phenotype (%): 1% and 5%
  Population Mitochondria Different-Phenotype (%): 4% and 5%
  Population Mitotic Cells (%): 50% and 45%
  Population Normal (%): 93% and 96%
  Population Pyknosed Nuclei (%): 17% and 16%
  Population Tubulin-Different-Phenotype (%): 45% and 57%
  Total Cell Count: 148 and 147
[4]
  Population Apoptotic (%): 44% and 61%
  Population Healthy Nuclei (%): 59% and 23%
  Population Hoechst High Intensity Objects (%): 5% and 8%
  Population Mitochondria Different-Phenotype (%): 12% and 22%
  Population Mitotic Cells (%): 55% and 38%
  Population Normal (%): 94% and 91%
  Population Pyknosed Nuclei (%): 27% and 36%
  Population Tubulin-Different-Phenotype (%): 43% and 77%
  Total Cell Count: 174 and 127
[5]
  Population Apoptotic (%): 60% and 38%
  Population Fragmented Nuclei (%): 18% and 26%
  Population Healthy Nuclei (%): 66% and 59%
  Population Hoechst High Intensity Objects (%): 7% and 5%
  Population Mitochondria Different-Phenotype (%): 5% and 2%
  Population Mitotic Cells (%): 40% and 61%
  Population Normal (%): 92% and 94%
  Population Pyknosed Nuclei (%): 14%
  Population Tubulin-Different-Phenotype (%): 42% and 56%
  Total Cell Count: 145 and 133
[6]
  Population Apoptotic (%): 52% and 59%
  Population Fragmented Nuclei (%): 20% and 43%
  Population Healthy Nuclei (%): 54% and 31%
  Population Hoechst High Intensity Objects (%): 9% and 2%
  Population Mitochondria Different-Phenotype (%): 12% and 15%
  Population Mitotic Cells (%): 47% and 40%
  Population Normal (%): 90% and 97%
  Population Pyknosed Nuclei (%): 24% and 25%
  Population Tubulin-Different-Phenotype (%): 47% and 89%
  Total Cell Count: 172 and 150

## O=C(Nc1c[nH]nc1-c1nc2cc(CN3CCOCC3)ccc2[nH]1)NC1CC1 [AT-9283]
[1]
  Population Apoptotic (%): 20% and 16.13%
  Population Fragmented Nuclei (%): 9.94% and 5.09%
  Population Healthy Nuclei (%): 62.43% and 80.56%
  Population Hoechst High Intensity Objects (%): 0%
  Population Membrane Permeable-Phenotype (%): 3.54% and 0.57%
  Population Mitochondria Different-Phenotype (%): 14.16% and 13.22%
  Population Mitotic Cells (%): 80% and 83.87%
  Population Normal (%): 100%
  Population Pyknosed Nuclei (%): 27.62% and 14.35%
  Population Tubulin-Different-Phenotype (%): 24.78% and 24.71%
  Total Cell Count: 181 and 216
[2]
  Population Apoptotic (%): 30% and 36.21%
  Population Fragmented Nuclei (%): 25% and 12.87%
  Population Healthy Nuclei (%): 54.59% and 65.81%
  Population Hoechst High Intensity Objects (%): 0%
  Population Membrane Permeable-Phenotype (%): 19.63% and 13.41%
  Population Mitochondria Different-Phenotype (%): 14.02% and 18.44%
  Population Mitotic Cells (%): 70% and 63.79%
  Population Normal (%): 100%
  Population Pyknosed Nuclei (%): 20.41% and 21.32%
  Population Tubulin-Different-Phenotype (%): 36.45% and 41.34%
  Total Cell Count: 196 and 272
[3]
  Population Apoptotic (%): 8.33% and 17.86%
  Population Fragmented Nuclei (%): 12.64% and 5.88%
  Population Healthy Nuclei (%): 67.58% and 68.78%
  Population Hoechst High Intensity Objects (%): 0%
  Population Membrane Permeable-Phenotype (%): 6.5% and 2.63%
  Population Mitochondria Different-Phenotype (%): 13.01% and 9.87%
  Population Mitotic Cells (%): 91.67% and 82.14%
  Population Normal (%): 100%
  Population Pyknosed Nuclei (%): 19.78% and 25.34%
  Population Tubulin-Different-Phenotype (%): 28.46% and 22.37%
  Total Cell Count: 182 and 221
[4]
  Population Apoptotic (%): 38.98% and 73.44%
  Population Fragmented Nuclei (%): 21.08% and 15.35%
  Population Healthy Nuclei (%): 43.37% and 56.58%
  Population Hoechst High Intensity Objects (%): 0%
  Population Membrane Permeable-Phenotype (%): 23.61% and 16.28%
  Population Mitochondria Different-Phenotype (%): 16.67% and 18.6%
  Population Mitotic Cells (%): 61.02% and 26.56%
  Population Normal (%): 100%
  Population Pyknosed Nuclei (%): 35.54% and 28.07%
  Population Tubulin-Different-Phenotype (%): 38.89% and 57.36%
  Total Cell Count: 166 and 228
[5]
  Population Apoptotic (%): 41.3% and 71.67%
  Population Fragmented Nuclei (%): 16.56% and 16.58%
  Population Healthy Nuclei (%): 54.14% and 51.34%
  Population Hoechst High Intensity Objects (%): 0%
  Population Membrane Permeable-Phenotype (%): 3.53% and 9.38%
  Population Mitochondria Different-Phenotype (%): 11.76% and 7.29%
  Population Mitotic Cells (%): 58.7% and 28.33%
  Population Normal (%): 100%
  Population Pyknosed Nuclei (%): 29.3% and 32.09%
  Population Tubulin-Different-Phenotype (%): 23.53% and 35.42%
  Total Cell Count: 157 and 187
[6]
  Population Apoptotic (%): 43.48% and 91.01%
  Population Fragmented Nuclei (%): 26.71% and 24.14%
  Population Healthy Nuclei (%): 44.72% and 32.02%
  Population Hoechst High Intensity Objects (%): 0%
  Population Membrane Permeable-Phenotype (%): 12.5% and 29.23%
  Population Mitochondria Different-Phenotype (%): 18.06% and 23.08%
  Population Normal (%): 100%
  Population Pyknosed Nuclei (%): 28.57% and 43.84%
  Population Tubulin-Different-Phenotype (%): 27.78% and 72.31%
  Total Cell Count: 161 and 203
